Where two headings read alike, the source gives them in different places. Blank lines part the entries; values can stand above or below the compound they belong to.
Columns and labels:
[1] = system: CEM (human lymphocyte) cells; experiment: Cytostatic activity: inhibition of tumor cell proliferation; format: cell-based; details: read-out: IC50 (50% inhibitory concentration)
Method in brief: (§1)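 Exponentially growing tumour cells were seeded in 96-well plates with a range of test-compound concentrations: CEM lymphocytes at 75,000 cells/well for 3 days, HeLa cervix carcinoma cells at 20,000 cells/well for 4 days. Viable cells were counted with a Coulter counter. The 50% value is the concentration inhibiting tumour cell proliferation by 50%.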

[2] = system: HEL (human lung fibroblast) cells; experiment: Cytostatic activity: inhibition of cell proliferation; format: cell-based; details: read-out: IC50 (50% inhibitory concentration)
[3] = system: HeLa (human cervix carcinoma) cells; experiment: Cytostatic activity: inhibition of tumor cell proliferation; format: cell-based; details: read-out: IC50 (50% inhibitory concentration)
Method in brief: as §1

[4] = system: MDCK, HEL, CrFK, HeLa and CEM cells; experiment: Cytostatic activity over the cell culture panel of Table 4; format: cell-based; details: read-out: IC50, range over the cell cultures
[5] = system: HCMV Davis strain; experiment: Antiviral assay: inhibition of virus-induced cytopathicity in HEL cell cultures; format: cell-based, human cytomegalovirus; details: Human betaherpesvirus 5, HEL, read-out: EC50 against HCMV Davis strain
[6] = system: HCMV AD-169 strain; experiment: as above; format: cell-based, human cytomegalovirus; details: Human betaherpesvirus 5, AD169, HEL, read-out: EC50 against HCMV AD-169 strain

IC50 ([1]; Homo sapiens, CCRF-CEM): 10 µM
IC50 [3]: 7.1 µM
Structure (SMILES): S=C(NN=Cc1ccc(Cl)s1)Nc1ccccc1 [Compound 2, 5-Chlorothiophene-2-carboxaldehyde-N(4)phenyl thiosemicarbazone]
IC50 [2]: 10.4 µM
IC50 [4]: 7.1 to 57.8 µM

Structure (SMILES): N.N.[Cl][Pt][Cl] [cisplatinum, reference compound]
IC50 ([1]; CEM cells): 2.2 µM

EC50 [5]: 3.4 µM
EC50 [6]: 5 µM
Structure (SMILES): Nc1nc(O)c2ncn(COC(CO)CO)c2n1 [ganciclovir]

Reference: paper PMC7126824 (European Journal of Medicinal Chemistry, 2011)
